Assay outcomes from PubChem BioAssay.
An excerpt weighted towards active compounds, which were near 3.4% of everything screened.
Efa HMGR inh = inhibitors of E. faecalis class II HMGR, primary screen, biochemical, Enterococcus faecalis. HMG-CoA reductase (Enterococcus faecalis, mvaE). purified E. faecalis HMGR, NADPH absorbance 340 nm kinetic. inhibition, % at 10 µM. actives 0.41% (n = 190,000);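 active = inhibition above a set limit, the median over all tested compounds plus 3 SD, cut at about 9.5% in these data; inconclusive = no clear call, values can overlap the other calls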;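 also: enzyme runs in reverse so mevalonate oxidation gives rising NADPH absorbance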
RanGTP-Impb inh = inhibitors of RanGTP-importin-beta interaction, primary screen, biochemical, FRET, CFP-Ran, YFP-importin-beta, homogeneous; Ran GTPase (GTP-bound) - importin-beta complex; cell-free CFP-Ran/YFP-importin-beta FRET ratio; inhibition, % (no concentration beside the values); actives 1.1% (n = 300,000); AID 2216, 2009;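 active = more than half of the replicate wells show a fall in the fluorescence ratio signal beyond about 16%, limit read from the data, passing the limit was not always enough; inconclusive = exactly half of the replicate wells pass the set limit; inactive = fewer than half of replicates pass the limit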
PHOSPHO1 inh = PubChem AID 1565; inhibition, % at 13.3 µM; actives 1.1% (n = 290,000); recombinant PHOSPHO1, absorbance phosphatase assay; Phosphoethanolamine/phosphocholine phosphatase (Homo sapiens), Q8TCT1; in the data active = inhibition above about 60%
Target sequence (Q8TCT1 whole entry, looked up): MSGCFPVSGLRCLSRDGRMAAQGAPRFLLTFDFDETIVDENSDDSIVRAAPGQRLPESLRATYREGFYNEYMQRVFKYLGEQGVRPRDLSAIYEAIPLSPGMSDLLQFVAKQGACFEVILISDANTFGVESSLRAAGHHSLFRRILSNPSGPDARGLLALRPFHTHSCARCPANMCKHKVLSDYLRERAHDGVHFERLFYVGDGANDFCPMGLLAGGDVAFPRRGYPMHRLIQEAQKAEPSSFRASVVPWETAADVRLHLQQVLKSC
Runt-CBFb FRET = inhibitors of RUNX1 Runt–CBFb binding, primary screen, biochemical, FRET, Cerulean-Runt, Venus-CBFb, uHTS; Cerulean-Runt/Venus-CBFb FRET ratio 530/480, 1 h; inhibition, % at 20 µM; actives 0.46% (n = 220,000); AID 1496, 2009;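 active = inhibition over about 50% at 20 µM in the single-dose screen, limit read from the data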
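Reagent – Venus-CBFb binding partner, 100 nM · Assay system – Cerulean-tagged RUNX1 Runt domain (FRET donor) fusion protein · Input – 100 nM per protein · Incubation – two 1 h room-temperature incubations shielded from light · Measured by – FRET fluorescence · Medium – Tris buffer pH 7.5 with salts and BSA · Benchmarks – unlabeled CBFb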
Runt-SMMHC FRET = inhibitors of RUNX1 Runt–CBFb-SMMHC binding, primary screen, biochemical, FRET, Cerulean-Runt, Venus-CBFb-SMMHC, uHTS | Runt-related transcription factor 1 (Homo sapiens) + Core-binding factor subunit beta … | Cerulean-Runt/Venus-CBFb-SMMHC FRET ratio 530/480, 1 h | inhibition, % at 20 µM | actives 0.74% (n = 220,000) | AID 1434, 2008;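 active = mean inhibition across duplicate retests at 20 µM reaching about 50%, limit read from the data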;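 also: inhibitors lower the FRET ratio by blocking Runt binding to CBFb-SMMHC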
Wee1 degr inh = Wee1 degradation inhibitors, primary screen, cell-based, HeLa, Wee1K328M-luciferase, luminescence; actives 1.2% (n = 220,000); HeLa Luc-Wee1K328M stability; 100% = proteasome inhibitor MG132 effect; reporter increase, % at 5 µM; Wee1-like protein kinase (Homo sapiens), P30291;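 active = activation above the mean of all tested compounds plus 3 SD, set per screening run, cut at about 8.8% in these data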;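 also: cells exposed to compound for 20 h before luminescence read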
Numbers stand for hits; 0 = inactive; ? = inconclusive; - = not tested or not shown.

SMILES	Efa HMGR inh	RanGTP-Impb inh	PHOSPHO1 inh	Runt-CBFb FRET	Runt-SMMHC FRET	Wee1 degr inh
Cc1ccc(NC(=O)CSc2nccc(=O)[nH]2)c(S(=O)(=O)N2CCOCC2)c1	0	0	63.6	0	0	0
Cc1ccc(-c2csc3nnc(SCC(=O)N4CCN(Cc5ccccc5)CC4)n23)cc1	0	0	74	0	0	0
CC1CCC(NC(=O)C2CCC(CNS(=O)(=O)c3cccc4cccnc34)CC2)CC1 (stereo unspecified)	-	0	0	-	-	-
Cc1ccc(S(=O)(=O)c2cc3c(=O)n4cccc(C)c4nc3n(Cc3ccco3)c2=N)cc1C	-	-	0	0	65	-
O=C(CSc1nncn1-c1ccccc1)Nc1ccc(N2CCOCC2)cc1	0	0	87	0	0	0
COc1ccc(CCC(=O)N(C)CC(=O)Nc2ccc(N3CCOCC3)cc2)cc1	9.7	0	0	0	0	0
COc1ccc(OCCn2nnc(-c3ccc(Cl)cc3)n2)cc1	0	0	0	0	0	16
Cc1cccn2c(=O)c3cc(C(=O)NCCCN4CCOCC4)n(C)c3nc12	-	-	0	0	0	-
CCCC(=O)Nc1sc(C(=O)Nc2cccc(N)c2)c(C)c1C(=O)OC	17	0	0	0	0	0
CCOC(=O)c1c(C)n(-c2ccccc2)c2ccc(OCCN(C)C)cc12	-	0	0	-	-	-
Cc1nnc(SC/C=C/c2ccccc2)n(N)c1=O	9.8	-	0	0	0	0
CCC(C)(C)NC(=O)C(C(C)C)N(CC1CCCO1)C(=O)CNS(=O)(=O)c1ccccc1 (stereo unspecified)	-	0	0	-	-	-
NC(=O)c1ccc(NC(=O)CCCNC(=O)c2ccc(Cl)cc2)cc1	-	0	0	-	-	-
CCCC(C(=O)NC(C)(C)C)N(CC1CCCO1)C(=O)c1snc(C(N)=O)c1N (stereo unspecified)	0	?	0	0	0	9.4
CN(C)CCCNC(=S)NCCNc1nc2cc3c(cc2cc1C#N)OCO3	0	71.6	0	83.6	112.7	0
COc1ccc(CNS(=O)(=O)c2ccc(OC)cc2)cc1	0	0	0	0	0	0
FC(F)(F)c1cccc(NC(=S)NCc2ccccn2)c1	0	0	0	0	0	0
Oc1ccc(CNc2ccc(F)cc2)c2cccnc12	0	0	95	0	0	0
COC(=O)c1ccc(CSc2ncnc3c2nnn3-c2ccc(OC)cc2)o1	0	0	0	0	0	11.8
N#CC[n+]1cc(-c2ccc(Cl)cc2)n2c1CCC2	0	0	0	0	0	8.9
c1ccc(-c2nn3c(Cn4cnc5ccccc54)nnc3s2)cc1	0	0	65.8	0	0	0
O=C(OCc1ccc([N+](=O)[O-])cc1)C1CC(=O)N(c2ccccc2)C1 (stereo unspecified)	0	0	0	0	0	0
CCC(=O)Nc1c2c(nn1-c1ccc(C)cc1C)CSC2	0	0	86	0	0	0
C=CCNC(=S)Nc1ccc(C(N)=O)cc1	0	0	0	0	0	0
CCc1c(C)c2ccc(O)c(CN3CCCC3)c2oc1=O	-	0	0	-	-	-
CN(C(=O)C1CCC(=O)N(C2CC2)C1)C1CCCCC1 (stereo unspecified)	-	?	0	-	-	-
CC1CCCCN1C(=O)c1ccc(CS(=O)(=O)Cc2ccccc2)cc1 (stereo unspecified)	-	0	0	-	-	-
COc1ccccc1/C=C/C(=O)Nc1ccc(S(=O)(=O)Nc2cc(C)nc(C)n2)cc1	-	0	0	-	-	-
c1ccc(-c2nn3c(Cn4nnc5ccccc54)nnc3s2)cc1	0	0	69.2	0	0	0
